Data: article PMC3461162 (British Journal of Cancer, 2012)

Assays:
[1] = Plasma pharmacokinetics, non-compartmental analysis; format: in vivo, human; details: for AUC(0-t) / AUC / Cmax / Vd/F / half-life / Tmax: human, plasma, oral; for AUC(0-t): AUC0–12, Gmean (range); for Vd/F: Vss/F, Amean (range)
[2] = system: phosphorylation levels of 4E-BP1 on threonine^37/46 in peripheral blood mononuclear cells (PBMCs); assay: 4E-BP1 phosphorylation in PBMCs; format: in vivo, human; details: 2 h post dose, MTD cohort (90 mg)
Outline: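 Adult patients with refractory advanced solid tumours or lymphoma got one oral dose on day 1, then continuous twice-daily dosing from one week later. They fasted at least 1 h before and after each dose. PBMCs were taken pre-dose and 2, 8 and 24 h post dose on day 1. Antibodies to the phosphorylated forms were used: AKT Ser473 by mesoscale detection, 4E-BP1 Thr37/46 by FACS.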

[3] = 40 mg, single dose, 40 mg solution (n=6)
[4] = 40 mg, single dose, 40 mg tablet (n=7)
[5] = 60 mg, single dose, 60 mg tablet (n=7)
[6] = 90 mg, single dose, 90 mg tablet (n=11)
[7] = 120 mg, single dose, 120 mg tablet (n=10)

COc1ccc(-c2ccc3c(N4CCOC[C@@H]4C)nc(N4CCOC[C@@H]4C)nc3n2)cc1CO [AZD8055]
AUC(0-t) [1, 3]: 99.4 ng·h/mL
AUC(0-t) [1, 4]: 124 ng·h/mL
AUC ([1]; 40 mg, AUC, Gmean (range), single dose, 40 mg solution (n=6)): 101 ng·h/mL
AUC ([1]; 40 mg, AUC, Gmean (range), single dose, 40 mg tablet (n=7)): 127 ng·h/mL
AUC ([1]; 40 mg, AUCss, Gmean (n) (range), following BID dosing, 40 mg BID solution): 111 ng·h/mL
AUC ([1]; 40 mg, AUCss, Gmean (n) (range), following BID dosing, 40 mg BID tablet): 101 ng·h/mL
Cmax ([1]; 40 mg, Cmax ss, Gmean (n) (range), following BID dosing, 40 mg BID solution): 61.9 ng/mL
Cmax ([1]; 40 mg, Cmax ss, Gmean (n) (range), following BID dosing, 40 mg BID tablet): 46.1 ng/mL
Cmax ([1]; 40 mg, Cmax, Gmean (range), single dose, 40 mg solution (n=6)): 70.9 ng/mL
Cmax ([1]; 40 mg, Cmax, Gmean (range), single dose, 40 mg tablet (n=7)): 72.3 ng/mL
Vd/F [1, 3]: 840 L
Vd/F [1, 4]: 762 L
half-life ([1]; 40 mg, t1/2, Amean (range), single dose, 40 mg solution (n=6)): 2.65 h
half-life ([1]; 40 mg, t1/2, Amean (range), single dose, 40 mg tablet (n=7)): 2.28 h
half-life ([1]; 40 mg, t1/2 ss, Amean (n) (range), following BID dosing, 40 mg BID solution): 2.13 h
half-life ([1]; 40 mg, t1/2 ss, Amean (n) (range), following BID dosing, 40 mg BID tablet): 3.04 h
Tmax ([1]; 40 mg, tmax ss, Median (n) (range), following BID dosing, 40 mg BID solution): 0.25 h
Tmax ([1]; 40 mg, tmax ss, Median (n) (range), following BID dosing, 40 mg BID tablet): 1 h
Tmax ([1]; 40 mg, tmax, Median (range), single dose, 40 mg solution (n=6)): 0.37 h
Tmax ([1]; 40 mg, tmax, Median (range), single dose, 40 mg tablet (n=7)): 1 h
AUC(0-t) [1, 5]: 131 ng·h/mL
AUC ([1]; 60 mg, AUC, Gmean (range), single dose, 60 mg tablet (n=7)): 136 ng·h/mL
AUC ([1]; 60 mg, AUCss, Gmean (n) (range), following BID dosing, 60 mg BID tablet): 178 ng·h/mL
Cmax ([1]; 60 mg, Cmax ss, Gmean (n) (range), following BID dosing, 60 mg BID tablet): 82.8 ng/mL
Cmax ([1]; 60 mg, Cmax, Gmean (range), single dose, 60 mg tablet (n=7)): 57.1 ng/mL
Vd/F [1, 5]: 1770 L
half-life ([1]; 60 mg, t1/2, Amean (range), single dose, 60 mg tablet (n=7)): 2.37 h
half-life ([1]; 60 mg, t1/2 ss, Amean (n) (range), following BID dosing, 60 mg BID tablet): 2.81 h
Tmax ([1]; 60 mg, tmax ss, Median (n) (range), following BID dosing, 60 mg BID tablet): 1 h
Tmax ([1]; 60 mg, tmax, Median (range), single dose, 60 mg tablet (n=7)): 0.5 h
Cmax ([1]; 90 mg): 70.1 ng/mL
half-life ([1]; 90 mg): 2.36 h
AUC(0-t) [1, 6]: 130 ng·h/mL
AUC ([1]; 90 mg, AUC, Gmean (range), single dose, 90 mg tablet (n=11)): 134 ng·h/mL
AUC ([1]; 90 mg, AUCss, Gmean (n) (range), following BID dosing, 90 mg BID tablet): 122 ng·h/mL
Cmax ([1]; 90 mg, Cmax ss, Gmean (n) (range), following BID dosing, 90 mg BID tablet): 70 ng/mL
Vd/F [1, 6]: 2450 L
half-life ([1]; 90 mg, t1/2 ss, Amean (n) (range), following BID dosing, 90 mg BID tablet): 2.63 h
Tmax ([1]; 90 mg, tmax ss, Median (n) (range), following BID dosing, 90 mg BID tablet): 0.5 h
Tmax ([1]; 90 mg, tmax, Median (range), single dose, 90 mg tablet (n=11), MTD): 0.5 h
AUC(0-t) [1, 7]: 280 ng·h/mL
AUC ([1]; 120 mg, AUC, Gmean (range), single dose, 120 mg tablet (n=10)): 294 ng·h/mL
AUC ([1]; 120 mg, AUCss, Gmean (n) (range), following BID dosing, 120 mg BID tablet): 501 ng·h/mL
Cmax ([1]; 120 mg, Cmax ss, Gmean (n) (range), following BID dosing, 120 mg BID tablet): 355 ng/mL
Cmax ([1]; 120 mg, Cmax, Gmean (range), single dose, 120 mg tablet (n=10)): 177 ng/mL
Vd/F [1, 7]: 1370 L
half-life ([1]; 120 mg, t1/2, Amean (range), single dose, 120 mg tablet (n=10)): 3.14 h
half-life ([1]; 120 mg, t1/2 ss, Amean (n) (range), following BID dosing, 120 mg BID tablet): 2.45 h
Tmax ([1]; 120 mg, tmax ss, Median (n) (range), following BID dosing, 120 mg BID tablet): 0.5 h
Tmax ([1]; 120 mg, tmax, Median (range), single dose, 120 mg tablet (n=10)): 0.5 h
half-life ([1]; mean t1/2, single and multiple doses across all cohorts): 1.7 to 3.1 h
Tmax ([1]; median tmax, single and multiple doses across all cohorts): ~0.5 h
Oral bioavailability ([1]; oral dosing in patients): orally bioavailable
tmax, Median (range) ([1]; single dose, 90 mg tablet (n=11), MTD): 1.00 (0.25–4) h
Dose proportionality of exposure ([1]; single dosing, all cohorts): proportional increases in exposure with increasing dose
Patients with transient decrease in p4E-BP1 in PBMC [2]: 2/5
